We go through 11 compounds from ChEMBL document CHEMBL4004811, “Enantiodivergence in the Biosynthesis of Bromotyrosine Alkaloids from Sponges?” (2017).

Common to all, as to type: functional
Experiment [1] relates to Staphylococcus aureus. The experiment can be described thus: Antimicrobial activity against methicillin-sensitive Staphylococcus aureus ATCC 29213 after 18 hrs by MTT dye based TLC assay. In a few lines: (§1)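 Overlay TLC bioautography: compounds applied on TLC plates and overlaid with the bacterial culture. Activity is reported as the minimum inhibitory quantity (MIQ), in μg of compound.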
For orientation: Tetrazolium assays rely on reduction of a dye to a coloured formazan, in cell work by metabolically active cells.

The test system of experiment [2] is Staphylococcus aureus. The experiment can be described thus: Antimicrobial activity against multidrug-resistant Staphylococcus aureus after 18 hrs by MTT dye based TLC assay. In a few lines:
(§2)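 Overlay TLC bioautography: samples applied to TLC plates and overlaid with the bacterial culture. The panel covered three S. aureus strains and one E. coli strain. Activity is read as minimum inhibitory quantity (MIQ, μg per spot).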

In experiment [3] the test system is Staphylococcus aureus. The experiment can be described thus: Antimicrobial activity against methicillin-resistant Staphylococcus aureus ATCC BAA1026 after 18 hrs by MTT dye based TLC assay. The procedure, abridged:
as §2

A further experiment deals with Escherichia coli. The experiment in a line: Antimicrobial activity against Escherichia coli ATCC 25922 after 18 hrs by MTT dye based TLC assay. The procedure, abridged:
as §1

Activity calls are given as the source filed them. The calls are words filed in the database; no cut-off is given here.

Regarding `COC1=C(Br)[C@@H](O)[C@]2(C=C1Br)CC(C(=O)NCCCOc1c(Br)cc(CC(N)C(=O)O)cc1Br)=NO2` (some centres not stated), the outcome in the experiment with Staphylococcus aureus [1], in the experiment on Staphylococcus aureus [2] and in the experiment with Staphylococcus aureus [3] was Active. Also, the result with Escherichia coli was inactive.
For the compound `CN[C@H](CC(C)C)C(=O)N[C@H]1C(=O)N[C@@H](CC(N)=O)C(=O)N[C@H]2C(=O)N[C@H]3C(=O)N[C@H](C(=O)N[C@H](C(=O)O)c4cc(O)cc(O)c4-c4cc3ccc4O)[C@H](O)c3ccc(c(Cl)c3)Oc3cc2cc(c3O[C@@H]2O[C@H](CO)[C@@H](O)[C@H](O)[C@H]2O[C@H]2C[C@](C)(N)[C@H](O)[C@H](C)O2)Oc2ccc(cc2Cl)[C@H]1O` [VANCOMYCIN], the MIC with Staphylococcus aureus [2] and in the experiment with Staphylococcus aureus [3] was 0.63 µg throughout.
`CCOC1(CCCNC(=O)C2=NO[C@@]3(C=C(Br)C(OC)=C(Br)[C@H]3O)C2)N=C(N)NC1=O` (mixture of isomers): the result in the experiment on Staphylococcus aureus [1], with Staphylococcus aureus [2] and in the experiment on Staphylococcus aureus [3] was Active. Moreover, in the experiment with Escherichia coli, the outcome was inactive.
As for `COC1=C(Br)[C@@H](O)[C@]2(C=C1Br)CC(C(N)=O)=NO2`, the outcome in the experiment with Staphylococcus aureus [1], in the experiment with Staphylococcus aureus [2] and in the experiment with Staphylococcus aureus [3] was Active. Moreover, the result with Escherichia coli was inactive.
For `COc1ccc(C/C(=N\O)C(=O)NCCc2cc(Br)c(OCCCN(C)C)c(Br)c2)cc1Br`, the result in the experiment on Staphylococcus aureus [1], in the experiment with Staphylococcus aureus [2] and in the experiment with Staphylococcus aureus [3] was Active. The outcome in the experiment on Escherichia coli was inactive.
For `COC1=C(Br)[C@@H](O)[C@]2(C=C1Br)CC(C(=O)NCCCC(=O)O)=NO2`, the outcome in the experiment on Staphylococcus aureus [1], in the experiment on Staphylococcus aureus [2] and with Staphylococcus aureus [3] was Active. The result in the experiment with Escherichia coli was inactive.
`CNCCCOc1c(Br)cc(CCNC(=O)/C(Cc2ccc(OC)c(Br)c2)=N/O)cc1Br`: the outcome with Staphylococcus aureus [1], in the experiment with Staphylococcus aureus [2] and in the experiment on Staphylococcus aureus [3] was Active. For the same compound, the result with Escherichia coli was inactive.
In turn, `COC1=C(Br)[C@@H](O)[C@]2(C=C1Br)CC(C(=O)NCCc1cc(Br)c(O)c(Br)c1)=NO2` gave an MIC in the experiment with Staphylococcus aureus [1] of 0.31 µg. Further, the result in the experiment with Staphylococcus aureus [2] and with Staphylococcus aureus [3] was Active. Besides, the outcome with Escherichia coli was inactive.
With `COC1=C(Br)[C@@H](O)[C@]2(C=C1Br)CC(C(=O)NCCCOc1c(Br)cc(C/C(=N\O)C(=O)NCCc3cnc(N)[nH]3)cc1Br)=NO2`, the outcome in the experiment with Staphylococcus aureus [1], in the experiment on Staphylococcus aureus [2] and with Staphylococcus aureus [3] was Active. In addition, the result in the experiment with Escherichia coli was inactive.
Consider `COC1=C(Br)[C@@H](O)[C@]2(C=C1Br)CC(C(=O)NCCCOc1c(Br)cc(CCN)cc1Br)=NO2`, for which the outcome in the experiment on Staphylococcus aureus [1], in the experiment on Staphylococcus aureus [2] and in the experiment with Staphylococcus aureus [3] was Active. Also, the outcome in the experiment on Escherichia coli was inactive.
Consider `COC1=C(Br)[C@@H](O)[C@]2(C=C1Br)CC(C(=O)NCCc1ccc(O)c(Br)c1)=NO2`, for which the MIC against Staphylococcus aureus [1] was determined as 0.31 µg. Moreover, the outcome with Staphylococcus aureus [2] and in the experiment with Staphylococcus aureus [3] was Active. The outcome in the experiment on Escherichia coli was inactive.
